Experiments:
[1] = system: Helicoverpa armigera; experiment: Stomach toxicity against third-instars Helicoverpa armigera assessed as larvicidal activity at 11 mg/kg at 25 +/- 1 degC after 3 days; type: functional
Summary of the method: (§1)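 Diet-incorporation assay on third-instar larvae. Samples dissolved in acetone to the desired final concentrations; 3 mL of test solution mixed evenly into about 27 g of prepared feed, then dispensed into 24-well plates. Run in triplicate at 25 ± 1 °C. Dead/alive scoring 3 days after treatment; mortality corrected by Abbott's formula on a 0–100 scale.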

[2] = system: Tetranychus cinnabarinus; experiment: Acaricidal activity against Tetranychus cinnabarinus (carmine spider mite) larvae at 600 mg/kg by leaf dip method; type: functional
[3] = system: Plutella xylostella; experiment: Stomach toxicity against Plutella xylostella (diamondback moth) assessed as larvicidal activity at 600 mg/kg by leaf dip method; type: functional
[4] = system: Culex pipiens pallens; experiment: Larvicidal activity against Culex pipiens pallens (mosquito) at 5 mg/kg; type: functional
[5] = system: Helicoverpa armigera; experiment: Stomach toxicity against third-instars Helicoverpa armigera assessed as larvicidal activity at 110 mg/kg at 25 +/- 1 degC after 3 days; type: functional; summary of the method: as §1
[6] = system: Tetranychus cinnabarinus; experiment: Acaricidal activity against Tetranychus cinnabarinus (carmine spider mite) eggs at 600 mg/kg by leaf dip method; type: functional, Egg
[7] = system: Tetranychus cinnabarinus; experiment: Acaricidal activity against Tetranychus cinnabarinus (carmine spider mite) adults at 200 mg/kg by leaf dip method; type: functional
[8] = system: Culex pipiens pallens; experiment: Larvicidal activity against Culex pipiens pallens (mosquito) at 2 mg/kg; type: functional
[9] = system: Aphis craccivora; experiment: Larvicidal activity against Aphis craccivora (cowpea aphid) at 200 mg/kg by leaf dip method; type: functional
[10] = system: Aphis craccivora; experiment: Larvicidal activity against Aphis craccivora (cowpea aphid) at 600 mg/kg by leaf dip method; type: functional
[11] = system: Tetranychus cinnabarinus; experiment: Acaricidal activity against Tetranychus cinnabarinus (carmine spider mite) larvae at 200 mg/kg by leaf dip method; type: functional
[12] = system: Helicoverpa armigera; experiment: Stomach toxicity against third-instars Helicoverpa armigera assessed as larvicidal activity at 22 mg/kg at 25 +/- 1 degC after 3 days; type: functional; summary of the method: as §1
[13] = system: Tetranychus cinnabarinus; experiment: Acaricidal activity against Tetranychus cinnabarinus (carmine spider mite) adults at 600 mg/kg by leaf dip method; type: functional
[14] = system: Plutella xylostella; experiment: Stomach toxicity against Plutella xylostella (diamondback moth) assessed as larvicidal activity at 200 mg/kg by leaf dip method; type: functional
[15] = system: Helicoverpa armigera; experiment: Stomach toxicity against third-instars Helicoverpa armigera assessed as larvicidal activity at 55 mg/kg at 25 +/- 1 degC after 3 days; type: functional; summary of the method: as §1
[16] = system: Tetranychus cinnabarinus; experiment: Acaricidal activity against Tetranychus cinnabarinus (carmine spider mite) eggs at 200 mg/kg by leaf dip method; type: functional, Egg
[17] = system: Helicoverpa armigera; experiment: Stomach toxicity against third-instars Helicoverpa armigera assessed as larvicidal activity at 5.5 mg/kg at 25 +/- 1 degC after 3 days; type: functional; summary of the method: as §1
[18] = system: Culex pipiens pallens; experiment: Larvicidal activity against Culex pipiens pallens (mosquito) at 0.5 mg/kg; type: functional
[19] = system: Culex pipiens pallens; experiment: Larvicidal activity against Culex pipiens pallens (mosquito) at 1 mg/kg; type: functional

SMILES | Activity [1] [%] | Activity [2] [%] | Activity [3] [%] | Activity [4] [%] | Activity [5] [%] | Activity [6] [%] | Activity [7] [%] | Activity [8] [%] | Activity [9] [%] | Activity [10] [%] | Activity [11] [%] | Activity [12] [%] | Activity [13] [%] | Activity [14] [%] | Activity [15] [%] | Activity [16] [%] | Activity [17] [%] | Activity [18] [%] | Activity [19] [%]
CCc1cc(C(=O)NC(CO)c2ccc(Cl)cc2)n(C)n1 (stereo not drawn) | 0 | 25 | 100 | 20 | 100 | 0 | 0 | 0 | 75 | 98 | 0 | 50 | 25 | 60 | 100 |  |  |  | 
CCc1cc(C(=O)NC(CCl)c2ccc(Cl)cc2)n(C)n1 (stereo not drawn) | 0 | 20 | 30 | 10 | 100 | 30 |  | 0 | 0 | 30 | 0 | 20 | 0 | 0 | 100 | 0 |  |  | 
CCc1nn(C)c(C(=O)NC(CCl)c2ccc(C(C)(C)C)cc2)c1Cl (stereo not drawn) | 20 | 30 | 90 | 100 | 100 | 34 |  | 100 | 100 | 100 | 0 | 100 | 0 | 30 | 100 | 30 | 0 | 0 | 40
CCc1nn(C)c(C(=O)NC(CO)c2ccc(Oc3ccccc3)cc2)c1Cl (stereo not drawn) | 40 | 30 | 60 | 100 | 100 | 15 |  | 100 | 50 | 100 | 0 | 70 | 0 | 20 | 100 | 0 | 0 | 0 | 40
CCCCCOc1ccc(C(CO)NC(=O)c2c(Cl)c(CC)nn2C)cc1 (stereo not drawn) | 0 | 20 | 90 | 20 | 100 | 30 | 0 | 0 | 95 | 100 | 0 | 30 | 15 | 30 | 100 | 20 |  |  | 
CCCCCOc1ccc(C(CCl)NC(=O)c2cc(CC)nn2C)cc1 (stereo not drawn) | 0 | 70 | 15 | 100 | 100 | 70 |  | 60 | 80 | 100 | 40 | 40 | 0 | 0 | 100 | 50 |  |  | 0
CCCCCOc1ccc(C2COC(c3cc(CC)nn3C)=N2)cc1 (stereo not drawn) | 0 | 30 | 30 | 30 | 100 | 50 | 0 | 0 | 20 | 75 | 0 | 30 | 20 | 0 | 100 | 40 |  |  | 
CCc1cc(C(=O)NC(CO)c2ccc(Oc3ccccc3)cc2)n(C)n1 (stereo not drawn) | 0 | 0 | 90 | 30 | 100 | 20 | 0 | 0 | 70 | 95 |  | 30 | 30 | 45 | 100 | 0 |  |  | 
CCc1nn(C)c(C(=O)NC(CO)c2ccc(Cl)cc2)c1Cl (stereo not drawn) | 0 | 25 | 30 | 30 | 100 | 10 |  | 0 | 95 | 100 | 0 | 40 | 0 | 0 | 100 | 0 |  |  | 
CCc1cc(C2=NC(c3ccc(Cl)cc3)CO2)n(C)n1 (stereo not drawn) | 40 | 40 | 60 | 10 | 100 | 100 | 0 | 0 | 90 | 100 | 20 | 70 | 20 | 15 | 100 | 80 | 0 |  | 
CCc1cc(C2=NC(c3ccc(Oc4ccccc4)cc3)CO2)n(C)n1 (stereo not drawn) | 0 | 70 | 70 | 30 | 100 | 90 | 10 | 0 | 20 | 50 | 50 | 40 | 40 | 45 | 100 | 50 |  |  | 
CCc1cc(C(=O)NC(CO)c2ccc(C(C)(C)C)cc2)n(C)n1 (stereo not drawn) | 10 | 0 | 70 | 10 | 100 | 50 |  | 0 | 50 | 70 |  | 60 | 0 | 60 | 100 | 40 | 0 |  | 
CCCCCOc1ccc(C(CCl)NC(=O)c2c(Cl)c(CC)nn2C)cc1 (stereo not drawn) | 60 | 30 | 90 | 100 | 100 | 40 |  | 70 | 45 | 100 | 0 | 100 | 0 | 45 | 100 | 0 | 10 |  | 0
CCCCCOc1ccc(C(CO)NC(=O)c2cc(CC)nn2C)cc1 (stereo not drawn) | 20 | 20 | 45 | 20 | 100 | 20 | 0 | 0 | 85 | 100 | 0 | 60 | 45 | 30 | 100 | 0 | 0 |  | 
CCc1nn(C)c(C2=NC(c3ccc(Cl)cc3)CO2)c1Cl (stereo not drawn) | 90 | 20 | 0 | 100 | 100 | 40 | 0 | 50 | 35 | 60 | 0 | 100 | 10 |  | 100 | 0 | 60 |  | 0
CCc1nn(C)c(C(=O)NC(CO)c2ccc(C(C)(C)C)cc2)c1Cl (stereo not drawn) | 0 | 25 | 80 | 20 | 100 | 40 | 0 | 0 | 80 | 100 |  | 40 | 10 | 40 | 100 | 0 |  |  | 
